Results: ChEMBL document CHEMBL1140137, “Synthesis, ex vivo evaluation, and radiolabeling of potent 1,5-diphenylpyrrolidin-2-one cannabinoid subtype-1 receptor ligands as candidates for in vivo imaging” (J Med Chem, 2008)

Legend:
[1] = organism: Homo sapiens; assay: Selectivity for human CB1 receptor over human CB2 receptor
Outline: (§1)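 GTPγ35S binding was read by anti-Gi antibody-capture scintillation proximity assay. Membranes came from CHO cells expressing human CB1 and from Sf9 cells expressing human CB2. Antagonist dose-responses were run against methanandamide at 80% efficacious dose. Kb = IC50/(1+[agonist]/EC50), with four-parameter fits. Values are the mean ± SEM of at least three independent determinations. Selectivity was taken from the CB1 and CB2 Kb values.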

[2] = Drug uptake in Rimonabant pretreated Sprague-Dawley rat CB1 rich frontal cerebral cortex at […], iv after 0.25 hrs; type: ADME, organism-based; parameters: route intravenous; settings: read-out: Drug uptake
Outline: (§2)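 Adult male Sprague-Dawley rats (225–250 g) were used, three per time point. […] Ligand was dosed at 30 μg/kg i.v. in intralipid/1% AcOH diluted with water. Frontal cortex was taken at 0.25–8 h, homogenized in MeCN/0.1% HCO2H, centrifuged, and the supernatant quantified by LC-MS (ng/g).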

[3] = Drug uptake in Sprague-Dawley rat frontal cerebral cortex at 30 μg/kg, iv after 0.5 hrs
[4] = target: Cannabinoid receptor 2 (Homo sapiens) (UniProt P34972); assay: Antagonist activity at human CB2 receptor in Sf9 cells assessed as GTPgammaS binding; type: functional, cell-based; outline: as §1
Chain of Cannabinoid receptor 2 (Homo sapiens) (P34972 whole entry): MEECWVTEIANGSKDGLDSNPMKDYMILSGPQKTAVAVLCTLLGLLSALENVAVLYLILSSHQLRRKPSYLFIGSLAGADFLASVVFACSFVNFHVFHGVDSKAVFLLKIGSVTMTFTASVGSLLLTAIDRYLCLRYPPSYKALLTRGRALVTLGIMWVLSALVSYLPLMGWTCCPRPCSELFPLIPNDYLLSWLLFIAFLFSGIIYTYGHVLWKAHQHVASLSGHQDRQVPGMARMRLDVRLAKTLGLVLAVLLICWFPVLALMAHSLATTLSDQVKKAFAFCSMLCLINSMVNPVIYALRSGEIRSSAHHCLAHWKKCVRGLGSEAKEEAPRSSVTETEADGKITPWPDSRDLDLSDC

[5] = Drug uptake in Sprague-Dawley rat frontal cerebral cortex at 30 μg/kg, iv after 8 hrs
[6] = Drug uptake in Sprague-Dawley rat frontal cerebral cortex at 30 μg/kg, iv after 0.25 hrs
[7] = Drug uptake in Rimonabant pretreated Sprague-Dawley rat CB1 rich frontal cerebral cortex at […], iv after 8 hrs; type: ADME, organism-based; parameters: route intravenous; settings: read-out: Drug uptake; outline: as §2

Row | Selectivity ratio [1] | concentration at 0.25 h [2] | concentration at 0.5 h [3] | Kb [4] | concentration at 8 h [5] | concentration at 0.25 h [6] | concentration at 8 h [7] | Structure (SMILES)
1 | 3580 | 9.7 ng/g | 39.3 ng/g | 0.669 µM | 8.2 ng/g | – | – | C[C@@H](N[C@@H]1C[C@H](c2cccc(OCF)c2)N(c2ccc(C(F)(F)F)cc2)C1=O)c1ccccc1
2 | > 19500 | 6.5 ng/g | – | > 8.26 µM | 0.7 ng/g | 22 ng/g | – | C[C@@H](N[C@@H]1C[C@H](c2cccc(OCCF)c2)N(c2ccc(C(F)(F)F)cc2)C1=O)c1ccccc1
3 | – | 11.5 ng/g | – | – | 8.5 ng/g | 39 ng/g | – | COc1cccc([C@H]2C[C@@H](N[C@H](C)c3ccccc3)C(=O)N2c2ccc(C(F)(F)F)cc2)c1 [MEPPEP]
4 | 2160 | 17.3 ng/g | 48 ng/g | 0.466 µM | 10.5 ng/g | – | 0.8 ng/g | COc1cccc([C@H]2C[C@@H](N[C@H](C)c3ccc(F)cc3)C(=O)N2c2ccc(C(F)(F)F)cc2)c1
